PMC6641930 (ACS Omega, 2017)
Where “and” joins values, the source holds several entries; their conditions need not be identical. Equal entries are not always repeated. Where two headings read alike, the source gives them in different places.

Assays:
[1] = target: T1, TTR fibrils (Homo sapiens, UniProt P02766); details: two separate binding events, cited from earlier work
[2] = target: T2, insulin fibrils (Bos taurus, UniProt P01317); experiment: Titration of insulin fibrils on a fixed probe concentration; type: binding, Bovine
T2 sequence (P01317 25-54 limits assumed): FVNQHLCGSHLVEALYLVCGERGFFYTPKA
T2 sequence (P01317 85-105 limits assumed): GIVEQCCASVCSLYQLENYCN
Summary of the method: (§1)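 Fibrils (0–20 μM, monomer basis) are titrated onto fixed probe: 1 μM, or 0.5 μM for Aβ1-42 fibrils. Buffers are pH 3.0 for TTR, insulin and lysozyme, and PBS pH 7.5 for Aβ1-42 (10 μM, 37 °C, 24 h quiescent). Samples equilibrate 30 min at room temperature. Excitation 330 nm, emission 350–700 nm. Kd comes from a one-site nonlinear fit with fixed Bmax correcting for unbound probe. SD is from two independent binding series.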

[3] = target: T1, TTR fibrils; experiment: Fluorescence emission of probe bound to TTR fibrils; type: binding; details: 5 μM fibrils + 1 μM probe; pH 3.0; excitation 330 nm
Summary of the method: (§2)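 Fibrils made from pH 3.0 (TTR: purified WT TTR in 50 mM NaAc/100 mM NaCl; bovine insulin or hen lysozyme: 200 μM in 25 mM HCl pH 1.6 at 65 °C, then dialysed into NaAc/NaCl pH 3.0). 1.0 μM probe from DMSO stock mixed with 5 μM fibrils (monomer basis) in HOAc/NaAc pH 3.0. Excitation 330 nm, emission 350–600 nm. Fold increase taken relative to free probe in buffer.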

[4] = UV-vis absorption and fluorescence spectra in methanol; type: physicochemical; details: for λmax (em): excitation 330 nm, [probe] = 20 μM; for ε: four concentrations
Summary of the method: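 Absorption is read in methanol in a 1 cm quartz cuvette at room temperature, at 20 μM and at four concentrations (50–5 μM, or 10–2 μM for one probe) for ε. Fluorescence of 20 μM probe in methanol uses 330 nm excitation, 350–600 nm emission and 1 nm resolution.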

[5] = target: T3, lysozyme fibrils (Gallus gallus, UniProt P00698); experiment: Fluorescence emission of probe bound to lysozyme fibrils; type: binding, chicken; details: pH 3.0; for Int: fold increase in fluorescence intensity upon binding to lysozyme fibrils: 5 μM fibrils (monomer basis) + 1 μM probe, versus free probe; for λem2: emission maxima of probe bound to lysozyme fibrils: 5 μM fibrils + 1 μM probe, excitation 330 nm
T3 sequence (P00698 19-147): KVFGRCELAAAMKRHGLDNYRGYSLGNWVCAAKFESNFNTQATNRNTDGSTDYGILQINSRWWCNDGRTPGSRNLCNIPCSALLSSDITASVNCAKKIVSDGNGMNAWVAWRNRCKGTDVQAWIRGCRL
Summary of the method: as §2

[6] = Fluorescence lifetime; type: physicochemical; details: A: degassed methanol, [probe] = 5 μM; for τ1: excitation 337 nm
Summary of the method: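 TCSPC decays of 5 μM probe in argon-degassed methanol, excited at 337 nm and monitored at each emission maximum at room temperature. Instrument response is determined with a fibril solution. Decays are fitted to a sum of exponentials, with fit quality judged by χ2, residual distribution and residual autocorrelation. Average lifetime is calculated from amplitudes and lifetimes. Lifetime uncertainty is within 10%.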

[7] = target: T4, Aβ1-42 fibrils (Homo sapiens, UniProt P05067); experiment: Titration of Aβ1-42 fibrils on a fixed probe concentration; type: binding
T4 sequence (P05067 672-713): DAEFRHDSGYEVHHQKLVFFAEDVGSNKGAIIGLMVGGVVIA
Summary of the method: as §1

[8] = target: T4, Aβ1-42 fibrils; experiment: Fluorescence lifetime; details: for τavg (average fluorescence lifetime): B: bound to Aβ1-42 fibrils in PBS buffer pH 7.5, [probe] = 5 μM; for τavg (average fluorescence lifetime) / λem1 (emission wavelength of decay) / τ1: [fibrils] = 20 μM; for λem1 (emission wavelength of decay) / τ1: [probe] = 5 μM
Summary of the method: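 Time-correlated single photon counting on 5 μM probe with 20 μM Aβ1-42 fibrils (monomer basis) in PBS pH 7.5 at 25 °C, not degassed. Excitation 337 nm; decay recorded at the bound-probe emission maximum. Instrument response is measured with fibril solution. Multi-exponential fits are judged by χ2 and residuals. Uncertainty is within 10%.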

[9] = target: T3, lysozyme fibrils; experiment: Titration of lysozyme fibrils on a fixed probe concentration; type: binding, chicken
Summary of the method: as §1

[10] = target: T1, TTR fibrils; experiment: Titration of TTR fibrils on a fixed probe concentration; type: binding
Summary of the method: as §1

[11] = target: native Aβ1-42 (Homo sapiens, UniProt P05067); experiment: Fluorescence emission of probe with freshly dissolved native Aβ1-42; type: binding; details: 5 μM native Aβ1-42 + 1 μM probe; PBS buffer
Chain of native Aβ1-42 (P05067 672-713): as above
Summary of the method: (§3)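 Probe (1.0 μM final, from DMSO stock) is read free in buffer or with 5 μM native protein (monomer basis). Buffers are HOAc/NaAc pH 3.0 or PBS pH 7.5. Aβ1-42 is recombinant with an extra N-terminal Met, freshly gel-filtered monomer in PBS pH 7.5. Spectra are recorded at 330 nm excitation, 350–600 nm emission, with identical instrument settings.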

[12] = target: T4, Aβ1-42 fibrils; experiment: Fluorescence emission of probe bound to Aβ1-42 fibrils; type: binding; details: PBS buffer pH 7.5; for Int: fold increase in fluorescence intensity upon binding to Aβ1-42 fibrils: 5 μM fibrils (monomer basis) + 1 μM probe, versus free probe; for λem2: emission maxima of probe bound to Aβ1-42 fibrils: 5 μM fibrils + 1 μM probe, excitation 330 nm
Summary of the method: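 Recombinant Aβ1-42 (extra N-terminal Met), solubilised in 6 M GuHCl and gel-filtered into PBS pH 7.5. […] Probe (1.0 μM, from DMSO stock) mixed with 5 μM fibrils or freshly dissolved monomer (monomer basis) in PBS pH 7.5. Emission spectra at 330 nm excitation, identical settings.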

[13] = target: T2, insulin fibrils; experiment: Fluorescence emission of probe bound to insulin fibrils; type: binding, Bovine; details: pH 3.0; for Int: fold increase in fluorescence intensity upon binding to insulin fibrils: 5 μM fibrils (monomer basis) + 1 μM probe, versus free probe; for λem2: emission maxima of probe bound to insulin fibrils: 5 μM fibrils + 1 μM probe, excitation 330 nm
Summary of the method: as §2

[14] = target: T5, native TTR (Homo sapiens, UniProt P02766); experiment: Fluorescence emission of probe with native TTR; type: binding; details: 5 μM native TTR + 1 μM probe; for emission peaks of probe bound to native TTR: excitation 330 nm; for fluorescence intensity increase upon binding to native TTR: versus probe in buffer
Summary of the method: as §3

[15] = Emission maximum of free probe in buffer; type: physicochemical; details: HOAc/NaOAc buffer pH 3.0 or PBS buffer pH 7.5
Summary of the method: as §3

[16] = target: T5, native TTR; experiment: Saturation binding of native TTR to probe
[17] = target: T3, lysozyme fibrils; details: two binding sites, cited from earlier work
[18] = target: T2, insulin fibrils; details: read-out: Kd of ThT binding to insulin fibrils; one binding site; cited from earlier work
[19] = cited from earlier work
[20] = read-out: Kd1, TTR fibrils (high-affinity binding site)
[21] = B: bound to Aβ1-42 fibrils in PBS buffer

Structure (SMILES)	Kd [2] [µM]	λem2: emission maxima of probe bound to TTR fibrils [3]	Stokes shift [4] [nm]	λmax (abs) [4] [nm]	λmax (em) [4] [nm]	ε [4]	Int: fold increase in fluorescence intensity upon binding to lysozyme fibrils [5] [fold]	λem2: emission maxima of probe bound to lysozyme fibrils [5] [nm]	α1 (normalized pre-exponential factor) [6]	λem1 (emission wavelength of decay) [6] [nm]	τavg (average fluorescence lifetime) [6] [ns]	Kd [7] [µM]	α1 (normalized pre-exponential factor) [8, 21]	α2 (normalized pre-exponential factor) [8, 21]	τ2 [8, 21] [ns]	τavg (average fluorescence lifetime) [8]	λem1 (emission wavelength of decay) [8, 21] [nm]	τ1 [8, 21] [ns]	Kd [9] [µM]	Kd [10] [µM]	also measured
Oc1ccc(/C=C/c2cccc3ccccc23)cc1O [Compound 1, (E)-4-(2-(naphthalen-1-yl)vinyl)benzene-1,2-diol]	–	–	–	–	–	–	–	–	–	–	–	–	–	–	–	–	–	–	–	–	Kd [1, 20]: 0.11 µM; Kd ([1]; read-out: Kd2, TTR fibrils): > 10 µM
Oc1ccc(/C=C/c2ccccc2)cc1O [Compound 2, (E)-4-Styrylbenzene-1,2-diol]	8 ± 1.6	395 nm	61	325	386	25 038 L·M^–1 cm^–1	3.8	382	1	395	<0.05	4.3 ± 0.2	0.86	0.14	2.31	1.3 ns and 1.33 ns	410	0.28	7 ± 1.6	15.1 ± 0.9	τ1 [6]: < 0.05 ns; fluorescence / binding with freshly prepared native Aβ1-42 [11]: Neither 2, 4, or 5 fluoresced appreciably; Int: fold increase in fluorescence intensity upon binding to Aβ1-42 fibrils [12]: 2.6 fold; λem2: emission maxima of probe bound to Aβ1-42 fibrils [12]: 384 nm; Int: fold increase in fluorescence intensity upon binding to insulin fibrils [13]: 7.5 fold; λem2: emission maxima of probe bound to insulin fibrils [13]: 382 nm
Oc1ccc(/C=C/c2ccc3ccccc3c2)cc1O [Compound 3, (E)-4-(2-(naphthalen-2-yl)vinyl)benzene-1,2-diol]	4.5 ± 0.4	395 nm	86	334	420	30 170 L·M^–1 cm^–1	13.1	410	1	415	0.52	2.2 ± 0.4	0.54	0.46	1.65	1.5 ns and 1.45 ns	420	0.23	2.9 ± 0.2	12.3 ± 1	τ1 [6]: 0.52 ns; Kd [1, 20]: 0.07 µM; Kd ([1]; read-out: Kd2, TTR fibrils): > 10 µM; fluorescence / binding with freshly prepared native Aβ1-42 [11]: showed some binding; Int: fold increase in fluorescence intensity upon binding to Aβ1-42 fibrils [12]: 6.9 fold; λem2: emission maxima of probe bound to Aβ1-42 fibrils [12]: 408 nm; Int: fold increase in fluorescence intensity upon binding to insulin fibrils [13]: 13.7 fold; λem2: emission maxima of probe bound to insulin fibrils [13]: 410 nm
Oc1ccc(/C=C/c2ccc3cc4ccccc4cc3c2)cc1O [Compound 4, (E)-4-(2-(anthracen-2-yl)vinyl)benzene-1,2-diol]	3.7 ± 0.6	451 nm and 475 nm	148	335	483	27 070 L·M^–1 cm^–1	37.5	451	1	475	4.23	1.6 ± 0.1	0.38	0.62	6.06	5.7 ns and 5.73 ns	460	0.64	2.8 ± 0.4	7.4 ± 0.5	τ1 [6]: 4.23 ns; emission peaks of probe bound to native TTR [14]: 449 nm and 476 nm; fluorescence intensity increase upon binding to native TTR [14]: about 6.1 fold; fluorescence / binding with freshly prepared native Aβ1-42 [11]: Neither 2, 4, or 5 fluoresced appreciably; Int: fold increase in fluorescence intensity upon binding to Aβ1-42 fibrils [12]: 10.3 fold; Int: fold increase in fluorescence intensity upon binding to insulin fibrils [13]: 91.4 fold; λem2: emission maxima of probe bound to insulin fibrils [13]: 451 nm and 471 nm
Oc1ccc(/C=C/c2cc3ccc4cccc5ccc(c2)c3c45)cc1O [Compound 5, (E)-4-(2-(pyren-2-yl)vinyl)benzene-1,2-diol]	2.3 ± 0.4	420 nm and 445 nm and 475 nm	78	337	415	47 668 L·M^–1 cm^–1	8.9	420	0.77	425	19.11	1.3 ± 0.1	0.11	0.42	8.89	29.8 ns and 29.76 ns	430	0.83	1.6 ± 0.3	6 ± 0.3	λem1: emission maxima of probes in buffer [15]: 420 nm; α2 (normalized pre-exponential factor) [6]: 0.23; τ2 [6]: 29.30 ns; Kd [16]: 0.2 ± 0.01 µM; α3 (normalized pre-exponential factor) [8, 21]: 0.47; τ3 [8, 21]: 34.70 ns; emission peaks of probe bound to native TTR [14]: 420 nm and 445 nm and 475 nm; fluorescence intensity increase upon binding to native TTR [14]: 15.8 fold; fluorescence / binding with freshly prepared native Aβ1-42 [11]: Neither 2, 4, or 5 fluoresced appreciably; Int: fold increase in fluorescence intensity upon binding to Aβ1-42 fibrils [12]: 11.1 fold; λem2: emission maxima of probe bound to Aβ1-42 fibrils [12]: ~421 nm; Int: fold increase in fluorescence intensity upon binding to insulin fibrils [13]: 23.2 fold; λem2: emission maxima of probe bound to insulin fibrils [13]: 420 nm and 445 nm and 475 nm
Cc1ccc2c(c1)sc(-c1ccc(N(C)C)cc1)[n+]2C [ThT, thioflavin T]	–	–	–	–	–	–	–	–	–	–	–	–	–	–	–	–	–	–	–	–	Kd ([17]; read-out: Kd1 of ThT binding to lysozyme fibrils): 0.13 µM; Kd ([17]; read-out: Kd2 of ThT binding to lysozyme fibrils): 17.9 µM; Kd [18]: 10.4 µM; average fluorescence lifetime t1/2 [19]: < 1 ns
